Consider seven molecules from ChEMBL document CHEMBL1143056, “Enhanced substituted resorcinol hydrophobicity augments tyrosinase inhibition potency” (J Med Chem, 2007).

The structures appear in SMILES notation.

One assay addresses T1, Tyrosinase (Agaricus bisporus, UniProt O42713).
T1 sequence (O42713 whole entry): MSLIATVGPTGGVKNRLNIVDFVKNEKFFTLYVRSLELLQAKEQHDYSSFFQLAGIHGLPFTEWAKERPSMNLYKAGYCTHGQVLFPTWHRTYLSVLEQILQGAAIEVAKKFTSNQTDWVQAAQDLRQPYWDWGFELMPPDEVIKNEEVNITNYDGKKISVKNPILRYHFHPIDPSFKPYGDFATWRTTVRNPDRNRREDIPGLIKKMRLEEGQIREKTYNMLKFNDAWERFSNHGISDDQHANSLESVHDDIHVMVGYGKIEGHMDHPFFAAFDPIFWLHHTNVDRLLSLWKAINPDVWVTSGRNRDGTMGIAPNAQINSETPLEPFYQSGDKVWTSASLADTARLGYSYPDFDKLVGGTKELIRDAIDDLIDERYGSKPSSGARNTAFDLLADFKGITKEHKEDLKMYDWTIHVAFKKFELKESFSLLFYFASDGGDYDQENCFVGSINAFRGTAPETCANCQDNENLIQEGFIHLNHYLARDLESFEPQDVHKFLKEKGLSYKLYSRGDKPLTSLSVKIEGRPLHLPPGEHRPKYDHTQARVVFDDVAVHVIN
Description: Inhibition of mushroom tyrosinase. The gist of the method: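 Wells held 50 mM potassium phosphate pH 6.5, tyrosinase at 50 units/mL final and inhibitor in absolute ethanol (5-100 µM final). After 10 min at 25 °C, L-tyrosine was added to 1 mM. Absorbance at 450 nm was read every 5 min against an ethanol-only control. IC50 was taken from the linear zone at 20 min.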

In assay [1] the target is T2, Tyrosinase (Agaricus bisporus) (UniProt O42713).
T2 sequence (whole entry): T1 sequence (O42713 whole entry)
Put plainly: Inhibition of mushroom tyrosinase at 0.3 uM for 10 min pre-incubated before addition of tyrosine.

Assay [2] deals with T2, Tyrosinase (Agaricus bisporus). Description: Inhibition of mushroom tyrosinase at 0.3 uM for 10 min preincubated before addition of 1 mM tyrosine.
Assay [3] shares this target. Put plainly: Inhibition of mushroom tyrosinase at 0.3 uM for 10 min pre-incubated before addition of 3.75 mM tyrosine.
Assay [4] has the same target. Description: Inhibition of mushroom tyrosinase at 10 uM for 10 min pre-incubated before addition of tyrosine.

In general, IC50 refers to the concentration that inhibits the measured activity by half. Usually inhibition stands for the percentage by which the read-out fell short of the control. A lower inhibition goes with little suppression.

Regarding `CC(C)(C)OC(=O)CCc1ccc(O)cc1O`, at Tyrosinase, half-maximal inhibition (IC50) was put at 14900 nM.

`CCC(C)(C)C(OC(=O)CCc1ccc(O)cc1O)C(C)(C)CC` showed a half-inhibitory concentration (IC50) at Tyrosinase of 150 nM. Besides, the inhibition worked out at 80% in assay [1], 97% in assay [2] and 86% in assay [3].

`CC(C)(C)COC(=O)CCc1ccc(O)cc1O` returned a half-maximal inhibitory concentration (IC50) against Tyrosinase of 180 nM.

Molecule `CCCCCCCCOC(=O)CCc1ccc(O)cc1O` displayed a 50% inhibitory concentration (IC50) at Tyrosinase of 700 nM.

At Tyrosinase, `O=C(O)CCc1ccc(O)cc1O` registered an IC50 of 1850 nM. Besides, the inhibition in assay [4] came out at 80%.

The molecule `CC(C)OC(=O)CCc1ccc(O)cc1O` yielded an IC50 on Tyrosinase of 70 nM.

With `CCOC(=O)CCc1ccc(O)cc1O`, the IC50 on Tyrosinase stood at 220 nM.
